Published values from different studies.
Lines come from different studies, so protocols differ.
Target: Glycogen synthase kinase-3 alpha (GSK3A, Homo sapiens, UniProt P49840)

With `CN(C)c1ncc(F)c(-c2cnn3ncccc23)n1` the remaining binding was 82% (binding; 1 µM).
`Cc1cnc(Nc2ccc(C(=O)N3CCC(N4CCCC4)CC3)cc2)nc1-c1cc2ccccc2s1` has a remaining binding of 43% (binding; competition with immobilised ligand; 1 µM).
For `Cn1nc(C(=O)NCc2ccc(C(=O)O)cc2)cc1-c1ccc2[nH]ccc2c1`, the remaining binding was 61% (cell-free assay; competition with immobilised ligand; 0.1 µM).
`COc1ccnn2ncc(-c3ccnc(N(C)C)n3)c12` has a remaining binding of 96% (binding; 1 µM).
The remaining binding of `O=C(NC[C@@H]1[C@H]2CN(C(=O)OCc3cc(C(F)(F)F)cc(C(F)(F)F)c3)C[C@@H]12)c1ccc2[nH]nnc2c1` is reported as 99% (cell-free assay; competition with immobilised ligand; 1 µM).
For `c1cnn2ncc(-c3ccnc(N4CCC45COC5)n3)c2c1`, the remaining binding was 100% (binding; 1 µM).
For `COc1ccc2c(c1)O[C@@H](c1ccc(OC)c(OC)c1)C[C@H]2NC(=O)C1(c2ccc3c(c2)OC(F)(F)O3)CC1`, the remaining binding was 100% (cell-free assay; competition with immobilised ligand; 1 µM).
For `c1cncc(-c2cccc(Nc3nccc(NC4CCCCC4)n3)c2)c1`, the remaining binding was 65% (binding; competition with immobilised ligand; 10 µM).
`O=C(NCCCN1CCOCC1)c1ccc(Nc2ncc(Cl)c(-c3ccc(Cl)s3)n2)cc1` gave a remaining binding of 43% (binding; competition with immobilised ligand; 1 µM).
With `N[C@@H]1CCN(c2nccc(-c3cnn4ncccc34)n2)C1` the remaining binding was 100% (binding; 1 µM).
`CNC(=O)[C@@H]1CC[C@@H](n2c(-c3ccc4cnccc4c3)nc3ccc(C(=O)NCc4cccc(C(N)=O)c4)cc32)C1` gave a remaining binding of 85% (binding; competition with immobilised ligand; 1 µM).
For `CN1CCN(c2cnc3c(C4CCN(C(=O)c5ccc(OC(F)(F)F)cc5N)CC4)ncnc3c2)CC1`, the remaining binding was 100% (cell-free assay; competition with immobilised ligand; 1 µM).
With `C[C@@H]1CCN(c2nccc(-c3cnn4ncccc34)n2)C1` the remaining binding was 80% (binding; 1 µM).
`O=C(NCC1CCOCC1)c1n[nH]cc1NC(=O)c1c(F)cccc1F` has a remaining binding of 0% (binding; competition with immobilised ligand; 1 µM).
With `C[C@@H](c1ccc(-n2cnc3c(N)ncnc32)cc1)N1CCc2nn(C)c(Cc3ccccc3)c2C1=O` the remaining binding was 72% (binding; competition with immobilised ligand; 0.1 µM).
The remaining binding of `CC(C)(O)c1cncc(-c2nc3ccc(F)cc3n2C2CC2)c1` is reported as 100% (cell-free assay; competition with immobilised ligand; 1 µM).
`CC1CCCN1c1nccc(-c2cnn3ncccc23)n1` (stereo not drawn) gave a remaining binding of 94% (binding; 1 µM).
`O=C(c1ccc(Nc2nccc(-c3cc4ccccc4s3)n2)cc1)N1CCC(N2CCCC2)CC1` has a remaining binding of 82% (binding; competition with immobilised ligand; 1 µM).
The remaining binding of `CCN1CCN(Cc2ccc(C(=O)Nc3ccc(C)c(Oc4ccc5c(c4)CC(=O)N5)c3)cc2C(F)(F)F)CC1` is reported as 100% (binding; competition with immobilised ligand; 1 µM).
The remaining binding of `C[C@H](NC(=O)c1cnc2n1[C@](C)(Cc1ccc(C#N)cc1)C(=O)N2c1cc(Cl)c(F)c(Cl)c1)C(=O)NC1(c2ccccn2)CC1` is reported as 100% (cell-free assay; competition with immobilised ligand; 1 µM).
The remaining binding of `COc1cnc(Nc2cccc(S(N)(=O)=O)c2)nc1N1CCN(c2ccccc2)C(=O)C1` is reported as 90% (binding; competition with immobilised ligand; 1 µM).
